What was measured:
UO-31 = test: Antiproliferative against human UO31 cells incubated for 24 hrs by MTT assay; type: functional, cell-based; settings: UO-31, 24 h
Procedure, shortened: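 UO-31 cells from ATCC, grown in DMEM with 10% FBS, 10 ug/mL insulin and 1% penicillin-streptomycin. Seeded at 1.2–1.8 × 10,000 cells/well with test compound for 24 h. MTT read-out: crystals dissolved in acidified isopropanol, absorbance at 570 nm.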

[1] = target: T1, Prostaglandin G/H synthase 1 (Ovis aries, UniProt P05979); test: Inhibition of ovine COX-1 by EIA method
T1 sequence (P05979 whole entry): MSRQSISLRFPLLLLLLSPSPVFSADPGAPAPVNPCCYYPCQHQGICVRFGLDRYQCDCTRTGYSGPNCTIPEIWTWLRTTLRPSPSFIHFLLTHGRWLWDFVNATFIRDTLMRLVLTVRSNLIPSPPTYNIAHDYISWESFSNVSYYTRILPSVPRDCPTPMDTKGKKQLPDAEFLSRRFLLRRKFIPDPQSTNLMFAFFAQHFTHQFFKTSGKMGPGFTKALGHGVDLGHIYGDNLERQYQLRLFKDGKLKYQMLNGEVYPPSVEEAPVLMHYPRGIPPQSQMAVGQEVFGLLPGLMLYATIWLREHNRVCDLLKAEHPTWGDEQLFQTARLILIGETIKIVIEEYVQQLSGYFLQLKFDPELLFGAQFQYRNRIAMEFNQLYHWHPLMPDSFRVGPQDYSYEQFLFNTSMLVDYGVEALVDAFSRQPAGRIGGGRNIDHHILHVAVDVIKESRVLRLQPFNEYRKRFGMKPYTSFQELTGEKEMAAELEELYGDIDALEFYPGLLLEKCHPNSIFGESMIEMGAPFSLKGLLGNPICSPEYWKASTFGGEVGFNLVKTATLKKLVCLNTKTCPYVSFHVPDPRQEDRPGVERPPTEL

[2] = target: Epidermal growth factor receptor (Homo sapiens, UniProt P00533); test: Inhibition of recombinant human GST-tagged EGFR catalytic domain (668 to 1210 residues) expressed in baculovirus expression system using TK-biotin peptide as substrate measured after 10 mins by HTRF assay
Chain of Epidermal growth factor receptor (P00533 whole entry, the tested form may be a part): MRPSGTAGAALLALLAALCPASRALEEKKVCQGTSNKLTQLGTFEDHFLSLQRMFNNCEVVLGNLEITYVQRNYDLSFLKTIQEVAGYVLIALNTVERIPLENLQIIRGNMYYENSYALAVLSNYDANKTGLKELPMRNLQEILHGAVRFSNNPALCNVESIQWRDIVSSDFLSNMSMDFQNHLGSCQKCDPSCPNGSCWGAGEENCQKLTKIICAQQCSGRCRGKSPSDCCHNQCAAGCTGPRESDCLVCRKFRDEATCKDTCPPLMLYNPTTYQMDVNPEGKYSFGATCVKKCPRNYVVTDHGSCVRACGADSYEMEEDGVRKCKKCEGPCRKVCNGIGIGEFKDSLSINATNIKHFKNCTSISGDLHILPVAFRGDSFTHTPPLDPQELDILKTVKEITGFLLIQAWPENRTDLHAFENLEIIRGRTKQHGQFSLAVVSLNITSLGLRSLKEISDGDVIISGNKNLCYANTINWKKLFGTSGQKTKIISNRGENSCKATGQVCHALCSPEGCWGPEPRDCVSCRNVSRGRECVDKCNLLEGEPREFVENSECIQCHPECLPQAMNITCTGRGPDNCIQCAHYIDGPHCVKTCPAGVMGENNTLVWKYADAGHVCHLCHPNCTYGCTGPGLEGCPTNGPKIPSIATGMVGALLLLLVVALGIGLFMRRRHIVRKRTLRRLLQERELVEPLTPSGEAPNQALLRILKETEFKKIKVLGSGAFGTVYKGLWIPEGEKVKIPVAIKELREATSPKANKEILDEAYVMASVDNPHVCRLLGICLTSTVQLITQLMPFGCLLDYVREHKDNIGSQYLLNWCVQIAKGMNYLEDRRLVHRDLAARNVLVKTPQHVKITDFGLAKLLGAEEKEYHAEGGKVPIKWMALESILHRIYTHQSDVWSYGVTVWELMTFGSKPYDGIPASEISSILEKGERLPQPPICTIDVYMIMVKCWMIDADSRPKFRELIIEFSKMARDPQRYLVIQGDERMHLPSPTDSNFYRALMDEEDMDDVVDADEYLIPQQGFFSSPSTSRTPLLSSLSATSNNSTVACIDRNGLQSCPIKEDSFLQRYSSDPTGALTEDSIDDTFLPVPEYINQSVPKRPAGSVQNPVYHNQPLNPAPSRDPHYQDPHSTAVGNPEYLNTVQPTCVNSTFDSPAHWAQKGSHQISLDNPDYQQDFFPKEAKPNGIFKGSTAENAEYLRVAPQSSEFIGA

Row | IC50 [1] | IC50 [2] | Compound | IC50 (UO-31)
1 | 6.87 µM |  | O=C(Nc1ccccc1)Nc1nnc(-c2ccccc2)o1 | 0.0332 µM
2 | 6.78 µM |  | O=C(CSc1nnc(-c2ccncc2)o1)N/N=C/c1ccc(Cl)cc1 | 
3 | 4.49 µM |  | O=C(CSc1nnc(-c2ccncc2)o1)N/N=C/c1ccc([N+](=O)[O-])cc1 | 
4 | 14.2 µM |  | CCO/C=N/c1nnc(-c2ccccc2)o1 | 
5 | 5.71 µM |  | Brc1ccc(/C=N/Nc2nnc(-c3ccncc3)o2)cc1 | 
6 | 12 µM |  | O=[N+]([O-])c1ccc(/C=N/c2nnc(-c3ccc(Cl)cc3)o2)cc1 | 
7 | 8.69 µM |  | Clc1ccc(/C=N/Nc2nnc(-c3ccncc3)o2)cc1 | 
8 | 6.84 µM |  | Clc1ccc(-c2nnc(CSc3nnc(-c4ccncc4)o3)o2)cc1 | 
9 | 15.4 µM |  | CCO/C=N/c1nnc(-c2ccc(Cl)cc2)o1 | 0.0527 µM
10 | 10.9 µM |  | O=C(Nc1ccccc1)Nc1nnc(-c2ccc(Cl)cc2)o1 | 
11 | 13.7 µM |  | N#CCC(=O)Nc1nnc(-c2ccc(Cl)cc2)o1 | 
12 | 5.39 µM |  | Clc1ccc(/C=N/c2nnc(-c3ccc(Cl)cc3)o2)cc1 | 0.0296 µM
13 | 9.81 µM |  | O=[N+]([O-])c1ccc(/C=N/c2nnc(-c3ccccc3)o2)cc1 | 
14 | 4.17 µM |  | Brc1ccc(-c2nnc(CSc3nnc(-c4ccncc4)o3)o2)cc1 | 0.0835 µM
15 | 12.7 µM |  | CCO/C=N/c1nnc(-c2cccnc2)o1 | 0.31 µM
16 | 9.37 µM |  | O=C(Nc1ccccc1)Nc1nnc(-c2cccnc2)o1 | 0.00576 µM
17 | 7.54 µM |  | Clc1ccc(-c2nnc(/N=C/c3ccccc3)o2)cc1 | 
18 | 9.87 µM | 0.412 µM | O=[N+]([O-])c1ccc(/C=N/Nc2nnc(-c3ccncc3)o2)cc1 | 0.0086 µM
19 | 10.5 µM | 1.13 µM | Clc1ccc(/C=N/c2nnc(-c3cccnc3)o2)cc1 | 0.0136 µM
20 | 10.6 µM |  | C(=N\Nc1nnc(-c2ccncc2)o1)/c1ccccc1 | 
21 | 11.4 µM |  | Clc1ccc(/C=N/c2nnc(-c3ccccc3)o2)cc1 | 
22 | 8.29 µM |  | O=[N+]([O-])c1ccc(/C=N/c2nnc(-c3cccnc3)o2)cc1 | 
23 | 7.96 µM |  | Oc1ccc(-c2nnc(CSc3nnc(-c4ccncc4)o3)o2)cc1 | 
24 | 13.1 µM |  | N#CCC(=O)Nc1nnc(-c2cccnc2)o1 | 
25 |  |  | COc1cccc2c1C(=O)c1c(O)c3c(c(O)c1C2=O)C[C@@](O)(C(=O)CO)C[C@@H]3O[C@H]1C[C@H](N)[C@H](O)[C@H](C)O1 [DOXORUBICIN] | 0.00745 µM

— ChEMBL document CHEMBL4311968, “New oxadiazoles with selective-COX-2 and EGFR dual inhibitory activity: Design, synthesis, cytotoxicity evaluation and in silico studies” (Eur J Med Chem, 2019)
